# In ChEMBL document CHEMBL5705899 (Biochem J, 2014):
# Calls of active or inactive are those of the source. The calls are words filed in the database; no cut-off is given here.
# Experiments:
# [1] = target: G protein-coupled receptor kinase 5 (Homo sapiens) (UniProt P34947); assay: Inhibition of human GRK5 at 1 uM using casein as substrate in presence of 33P-ATP by ProQinase assay
# [2] = target: Serine/threonine-protein kinase Chk2 (Homo sapiens) (UniProt O96017); assay: Inhibition of human CHK2 at 1 uM using bio-4xCHKT as substrate in presence of 33P-ATP by ProQinase assay
# [3] = target: Homeodomain-interacting protein kinase 2 (Homo sapiens) (UniProt Q9H2X6); assay: Inhibition of recombinant human N-terminal GST-tagged HIPK2 (165 to 564 residues) expressed in Escherichia coli assessed as remaining activity at 1 uM using MBP as substrate incubated for 30 mins in presence of [gamma-33P]ATP by filter binding method relative to control
# [4] = target: Protein kinase C beta type (Homo sapiens) (UniProt P05771); assay: Inhibition of human PKCbeta2 at 1 uM using 3xChocktide-PKC as substrate in presence of 33P-ATP by ProQinase assay
# Protein kinase C beta type (Homo sapiens), sequence (P05771 2-671 limits assumed): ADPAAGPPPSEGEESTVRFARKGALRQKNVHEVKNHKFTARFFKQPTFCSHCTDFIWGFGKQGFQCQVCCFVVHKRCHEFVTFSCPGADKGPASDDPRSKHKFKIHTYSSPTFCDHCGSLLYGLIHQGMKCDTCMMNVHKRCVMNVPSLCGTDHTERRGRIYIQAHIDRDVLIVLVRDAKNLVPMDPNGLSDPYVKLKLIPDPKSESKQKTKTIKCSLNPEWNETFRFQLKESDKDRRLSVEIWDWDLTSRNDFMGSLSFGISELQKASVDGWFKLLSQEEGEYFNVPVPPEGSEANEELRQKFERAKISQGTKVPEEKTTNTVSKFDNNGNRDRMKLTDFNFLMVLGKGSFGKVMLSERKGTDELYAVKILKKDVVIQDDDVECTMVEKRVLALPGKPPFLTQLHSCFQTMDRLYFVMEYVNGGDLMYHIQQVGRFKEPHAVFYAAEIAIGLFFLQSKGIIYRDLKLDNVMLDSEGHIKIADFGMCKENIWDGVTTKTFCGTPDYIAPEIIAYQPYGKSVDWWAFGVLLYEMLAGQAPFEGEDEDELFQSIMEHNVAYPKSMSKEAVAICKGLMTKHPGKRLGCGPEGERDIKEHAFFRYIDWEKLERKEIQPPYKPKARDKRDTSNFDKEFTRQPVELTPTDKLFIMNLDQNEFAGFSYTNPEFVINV
# [5] = target: Interleukin-1 receptor-associated kinase 4 (Homo sapiens) (UniProt Q9NWZ3); assay: Inhibition of human IRAK4 at 1 uM using RB-CTF as substrate in presence of 33P-ATP by ProQinase assay
# [6] = target: Aurora kinase A (Homo sapiens) (UniProt O14965); assay: Inhibition of human AuroraA at 1 uM using bio-4xCHKT as substrate in presence of 33P-ATP by ProQinase assay
# [7] = target: Tyrosine-protein kinase ITK/TSK (Homo sapiens) (UniProt Q08881); assay: Inhibition of human ITK at 1 uM using polyEY as substrate in presence of 33P-ATP by ProQinase assay
# [8] = target: Serine/threonine-protein kinase MARK2 (Homo sapiens) (UniProt Q7KZI7); assay: Inhibition of human MARK2 at 1 uM using RBER-CHKtide as substrate in presence of 33P-ATP by ProQinase assay
# [9] = target: Dual specificity mitogen-activated protein kinase kinase 1 (Homo sapiens) (UniProt Q02750); assay: Inhibition of human MEK1 at 1 uM using ERK2-KR as substrate in presence of 33P-ATP by ProQinase assay
# [10] = target: Calcium/calmodulin-dependent protein kinase type 1 (Homo sapiens) (UniProt Q14012); assay: Inhibition of recombinant human N-terminal GST-tagged CAMK1alpha (2 to 369 residues) expressed in Escherichia coli assessed as remaining activity at 1 uM using YLRRRLSDSNF as substrate incubated for 30 mins in presence of [gamma-33P]ATP by filter binding method relative to control
# Calcium/calmodulin-dependent protein kinase type 1 (Homo sapiens), sequence (Q14012 whole entry, looked up, the tested form may be a part): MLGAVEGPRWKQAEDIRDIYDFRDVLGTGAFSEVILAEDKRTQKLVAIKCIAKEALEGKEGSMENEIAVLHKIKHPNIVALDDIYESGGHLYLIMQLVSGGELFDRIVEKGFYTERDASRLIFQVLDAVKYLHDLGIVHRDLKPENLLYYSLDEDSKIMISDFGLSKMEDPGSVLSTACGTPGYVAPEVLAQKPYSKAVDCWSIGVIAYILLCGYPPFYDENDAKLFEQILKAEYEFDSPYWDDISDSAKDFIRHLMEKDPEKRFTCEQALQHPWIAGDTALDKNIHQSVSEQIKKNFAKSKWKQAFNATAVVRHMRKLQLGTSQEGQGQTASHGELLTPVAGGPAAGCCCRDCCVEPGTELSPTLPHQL
# [11] = target: Ephrin type-A receptor 2 (Homo sapiens) (UniProt P29317); assay: Inhibition of human EPHA2 at 1 uM using polyEy as substrate in presence of 33P-ATP by ProQinase assay
# [12] = target: Mitogen-activated protein kinase kinase kinase 9 (Homo sapiens) (UniProt P80192); assay: Inhibition of human MAP3K9 at 1 uM using RBER-GSK3 as substrate in presence of 33P-ATP by ProQinase assay
# [13] = target: Ribosomal protein S6 kinase beta-1 (Homo sapiens) (UniProt P23443); assay: Inhibition of human S6K1 at 1 uM using RBER-GSK3 as substrate in presence of 33P-ATP by ProQinase assay
# Ribosomal protein S6 kinase beta-1 (Homo sapiens), sequence (P23443 whole entry, looked up): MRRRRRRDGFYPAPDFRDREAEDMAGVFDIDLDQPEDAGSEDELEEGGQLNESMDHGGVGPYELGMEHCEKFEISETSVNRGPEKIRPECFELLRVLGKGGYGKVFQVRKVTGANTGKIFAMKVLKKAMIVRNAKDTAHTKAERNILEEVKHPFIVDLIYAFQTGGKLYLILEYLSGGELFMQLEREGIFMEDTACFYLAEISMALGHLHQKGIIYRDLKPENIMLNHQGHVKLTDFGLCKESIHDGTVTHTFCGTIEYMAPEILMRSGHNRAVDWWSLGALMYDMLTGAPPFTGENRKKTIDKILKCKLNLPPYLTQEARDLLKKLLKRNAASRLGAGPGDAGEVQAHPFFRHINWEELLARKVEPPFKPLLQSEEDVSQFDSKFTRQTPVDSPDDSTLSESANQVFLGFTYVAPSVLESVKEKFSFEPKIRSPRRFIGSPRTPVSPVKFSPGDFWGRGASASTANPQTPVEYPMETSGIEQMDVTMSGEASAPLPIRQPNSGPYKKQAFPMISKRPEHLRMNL
# [14] = target: Ribosomal protein S6 kinase alpha-1 (Homo sapiens) (UniProt Q15418); assay: Inhibition of human RPS6KA1 at 1 uM using RBER-CHKtide as substrate in presence of 33P-ATP by ProQinase assay
# Ribosomal protein S6 kinase alpha-1 (Homo sapiens), sequence (Q15418 whole entry, the tested form may be a part): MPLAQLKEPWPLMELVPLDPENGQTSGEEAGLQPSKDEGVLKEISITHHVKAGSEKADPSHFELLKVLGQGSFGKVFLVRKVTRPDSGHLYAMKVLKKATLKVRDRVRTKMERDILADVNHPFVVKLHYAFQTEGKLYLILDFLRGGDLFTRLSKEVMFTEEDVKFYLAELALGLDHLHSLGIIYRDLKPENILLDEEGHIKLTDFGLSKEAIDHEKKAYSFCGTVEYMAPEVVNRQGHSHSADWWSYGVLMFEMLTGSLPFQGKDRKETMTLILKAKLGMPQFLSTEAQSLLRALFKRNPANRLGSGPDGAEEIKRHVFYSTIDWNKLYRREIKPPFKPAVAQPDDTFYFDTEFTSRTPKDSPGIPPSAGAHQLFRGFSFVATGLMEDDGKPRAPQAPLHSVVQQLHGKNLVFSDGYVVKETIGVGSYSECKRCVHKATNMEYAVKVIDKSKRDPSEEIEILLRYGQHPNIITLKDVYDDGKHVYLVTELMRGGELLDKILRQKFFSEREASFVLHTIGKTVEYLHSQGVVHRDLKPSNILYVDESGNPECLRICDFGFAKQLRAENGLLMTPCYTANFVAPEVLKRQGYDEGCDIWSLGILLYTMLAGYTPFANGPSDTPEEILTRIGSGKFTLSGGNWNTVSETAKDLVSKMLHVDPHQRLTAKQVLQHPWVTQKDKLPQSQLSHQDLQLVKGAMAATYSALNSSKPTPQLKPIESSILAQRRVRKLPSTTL
# [15] = target: Proto-oncogene tyrosine-protein kinase Src (Homo sapiens) (UniProt P12931); assay: (§1) Inhibition of recombinant human N-terminal His6-tagged SRC (1 to 536 residues) expressed in baculovirus infected Sf21 cells assessed as remaining activity at 1 uM using KVEKIGEGTYGVVYK as substrate incubated for 30 mins in presence of [gamma-33P]ATP by filter binding method relative to control
# [16] = target: Hepatocyte growth factor receptor (Homo sapiens) (UniProt P08581); assay: Inhibition of human MET at 1 uM using poly(Ala,Glu,Lys,Tyr) as substrate in presence of 33P-ATP by ProQinase assay
# [17] = target: Dual specificity protein kinase TTK (Homo sapiens) (UniProt P33981); assay: Inhibition of human TTK at 1 uM using RBER-CHKtide as substrate in presence of 33P-ATP by ProQinase assay
# [18] = target: BDNF/NT-3 growth factors receptor (Homo sapiens) (UniProt Q16620); assay: Inhibition of human TRKB at 1 uM using polyEY as substrate in presence of 33P-ATP by ProQinase assay
# BDNF/NT-3 growth factors receptor (Homo sapiens), sequence (Q16620 32-822 limits assumed): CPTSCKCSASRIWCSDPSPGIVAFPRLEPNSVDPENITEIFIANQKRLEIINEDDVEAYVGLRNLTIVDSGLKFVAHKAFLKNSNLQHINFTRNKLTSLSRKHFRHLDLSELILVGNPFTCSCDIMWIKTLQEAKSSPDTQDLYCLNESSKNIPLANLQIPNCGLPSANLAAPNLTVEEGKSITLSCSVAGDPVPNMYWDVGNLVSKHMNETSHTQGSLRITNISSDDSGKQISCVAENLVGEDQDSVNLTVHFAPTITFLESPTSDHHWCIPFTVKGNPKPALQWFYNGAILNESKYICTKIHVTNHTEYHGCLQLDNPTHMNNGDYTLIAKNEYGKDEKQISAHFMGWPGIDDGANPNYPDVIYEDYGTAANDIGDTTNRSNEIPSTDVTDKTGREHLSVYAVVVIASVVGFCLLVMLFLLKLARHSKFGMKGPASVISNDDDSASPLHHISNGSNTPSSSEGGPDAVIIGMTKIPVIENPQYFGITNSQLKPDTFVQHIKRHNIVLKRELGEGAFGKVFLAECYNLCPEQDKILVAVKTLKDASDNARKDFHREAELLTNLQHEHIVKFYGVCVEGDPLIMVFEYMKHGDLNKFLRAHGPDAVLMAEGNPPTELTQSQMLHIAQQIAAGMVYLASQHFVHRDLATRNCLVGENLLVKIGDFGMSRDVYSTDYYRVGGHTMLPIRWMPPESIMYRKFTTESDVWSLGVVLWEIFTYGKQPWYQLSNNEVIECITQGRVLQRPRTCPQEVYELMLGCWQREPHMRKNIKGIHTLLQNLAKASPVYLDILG
# [19] = target: Wee1-like protein kinase (Homo sapiens) (UniProt P30291); assay: Inhibition of human WEE1 at 1 uM using poly(Ala,Glu,Lys,Tyr) as substrate in presence of 33P-ATP by ProQinase assay
# [20] = target: Tyrosine-protein kinase Fgr (Homo sapiens) (UniProt P09769); assay: Inhibition of human FGR at 1 uM using polyEY as substrate in presence of 33P-ATP by ProQinase assay
# [21] = target: Mitogen-activated protein kinase 15 (Homo sapiens) (UniProt Q8TD08); assay: Inhibition of human ERK7 at 1 uM using RBER-CHKtide as substrate in presence of 33P-ATP by ProQinase assay
# [22] = target: Phosphatidylinositol 4,5-bisphosphate 3-kinase catalytic subunit alpha isoform (Homo sapiens, UniProt P42336); assay: Inhibition of PI3Kalpha (unknown origin) using PtdIns(4,5)P2 as substrate preincubated for 20 mins followed by substrate addition and measured after 80 mins by Kinase-Glo assay
# Summary of the method: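 PIK3CA at 20 nM in 50 mM Tris/HCl pH 7.4, 0.05% CHAPSO, 10 mM MgCl2 and 2.1 mM DTT was pre-incubated with inhibitor at varying concentrations for 20 min. Then 80 μM PtdIns(4,5)P2 and 8 μM ATP (below apparent Km) were added, with 2% DMSO final. The reaction ran 80 min at ambient temperature, followed by Kinase-Glo Plus for 20 min and a luminescence read.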
# [23] = target: Serine/threonine-protein kinase SIK2 (Homo sapiens) (UniProt Q9H0K1); assay: as §1, with “GST and HA-tagged SIK2 (2” for “His6-tagged SRC (1”, “926” for “536”, “ALNRTSSDSALHRRR” for “KVEKIGEGTYGVVYK”
# [24] = target: G protein-coupled receptor kinase 4 (Homo sapiens) (UniProt P32298); assay: Inhibition of human GRK4 at 1 uM using casein as substrate in presence of 33P-ATP by ProQinase assay
# [25] = target: PI3-kinase p110-delta/p85-alpha (Homo sapiens, UniProt O00329); assay: Inhibition of human PIK3CD/PIK3R1 using PIP2/PS as substrate by ADP-Glo assay; type: protein-complex assay
# PI3-kinase p110-delta/p85-alpha, sequence (P27986 whole entry): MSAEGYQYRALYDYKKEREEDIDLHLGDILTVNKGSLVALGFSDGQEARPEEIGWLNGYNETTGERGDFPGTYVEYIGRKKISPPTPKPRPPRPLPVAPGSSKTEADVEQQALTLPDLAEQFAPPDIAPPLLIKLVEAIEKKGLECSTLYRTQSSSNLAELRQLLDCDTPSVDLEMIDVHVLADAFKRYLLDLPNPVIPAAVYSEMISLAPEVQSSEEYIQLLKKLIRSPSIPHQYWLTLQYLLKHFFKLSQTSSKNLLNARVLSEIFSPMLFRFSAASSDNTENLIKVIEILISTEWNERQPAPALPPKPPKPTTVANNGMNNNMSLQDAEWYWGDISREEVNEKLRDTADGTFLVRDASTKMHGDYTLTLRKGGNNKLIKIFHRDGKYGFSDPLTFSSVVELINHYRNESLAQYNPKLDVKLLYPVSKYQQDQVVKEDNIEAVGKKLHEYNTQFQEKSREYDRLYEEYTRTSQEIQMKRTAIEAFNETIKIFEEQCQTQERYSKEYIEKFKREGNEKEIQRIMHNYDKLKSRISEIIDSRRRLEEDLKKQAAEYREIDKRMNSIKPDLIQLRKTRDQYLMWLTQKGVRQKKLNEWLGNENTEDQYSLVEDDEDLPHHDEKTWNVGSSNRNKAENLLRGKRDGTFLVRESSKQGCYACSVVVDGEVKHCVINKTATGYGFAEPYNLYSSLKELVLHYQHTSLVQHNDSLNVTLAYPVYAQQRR
# PI3-kinase p110-delta/p85-alpha, sequence (O00329 whole entry): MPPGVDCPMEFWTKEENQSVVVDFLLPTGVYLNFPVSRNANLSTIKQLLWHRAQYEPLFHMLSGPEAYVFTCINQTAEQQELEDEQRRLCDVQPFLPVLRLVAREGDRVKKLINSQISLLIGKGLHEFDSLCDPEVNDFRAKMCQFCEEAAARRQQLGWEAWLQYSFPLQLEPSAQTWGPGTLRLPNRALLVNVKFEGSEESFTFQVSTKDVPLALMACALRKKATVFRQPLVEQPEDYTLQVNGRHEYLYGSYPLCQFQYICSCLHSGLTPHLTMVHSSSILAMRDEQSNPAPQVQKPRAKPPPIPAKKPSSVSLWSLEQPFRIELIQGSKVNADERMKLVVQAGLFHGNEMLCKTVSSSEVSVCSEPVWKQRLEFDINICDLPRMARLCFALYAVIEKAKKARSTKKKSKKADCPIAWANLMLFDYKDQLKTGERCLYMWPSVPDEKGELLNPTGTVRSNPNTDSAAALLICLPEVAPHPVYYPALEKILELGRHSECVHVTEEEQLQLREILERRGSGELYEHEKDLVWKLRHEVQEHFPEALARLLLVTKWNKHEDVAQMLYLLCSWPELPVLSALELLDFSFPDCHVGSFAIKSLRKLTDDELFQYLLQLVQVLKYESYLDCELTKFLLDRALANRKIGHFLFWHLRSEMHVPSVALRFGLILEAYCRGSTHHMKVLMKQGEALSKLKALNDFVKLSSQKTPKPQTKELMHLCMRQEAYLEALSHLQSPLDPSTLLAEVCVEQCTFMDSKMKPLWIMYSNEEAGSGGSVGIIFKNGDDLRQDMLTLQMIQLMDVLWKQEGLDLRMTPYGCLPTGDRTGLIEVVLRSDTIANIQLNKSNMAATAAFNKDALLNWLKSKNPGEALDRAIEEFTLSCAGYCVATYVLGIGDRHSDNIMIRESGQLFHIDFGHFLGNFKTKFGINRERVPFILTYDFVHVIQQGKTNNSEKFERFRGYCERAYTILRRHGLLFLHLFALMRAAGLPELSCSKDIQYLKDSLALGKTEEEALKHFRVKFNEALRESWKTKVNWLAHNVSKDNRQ
compound,measurement,setting,value
CC(C)(O)CNc1ncc(-c2ccnc(Nc3ccnc(Cl)c3)n2)c(CC2CC2)n1,inhibition,[1],inactive
same,inhibition,[2],inactive
same,Activity,[3],96%
same,inhibition,[4],inactive
same,inhibition,[5],inactive
same,inhibition,[6],inactive
same,inhibition,[7],inactive
same,inhibition,[8],inactive
same,inhibition,[9],inactive
same,Activity,[10],116%
same,inhibition,[11],inactive
same,inhibition,[12],inactive
same,inhibition,[13],inactive
same,inhibition,[14],inactive
same,Activity,[15],84%
same,inhibition,[16],inactive
same,inhibition,[17],inactive
same,inhibition,[18],inactive
same,inhibition,[19],inactive
same,inhibition,[20],inactive
same,inhibition,[21],inactive
same,IC50,[22],8.04 µM
same,Activity,[23],106%
same,inhibition,[24],inactive
same,IC50,[25],> 10 µM
